Measured values published in ChEMBL document CHEMBL2424538, “Synthesis, resolution, and biological evaluation of atropisomeric (aR)- and (aS)-16-methyllamellarins N: unique effects of the axial chirality on the selectivity of protein kinases inhibition” (J Med Chem, 2013).
Calls of active or inactive are those of the source. No cut-off for these calls is given here.

Key:
Bos taurus = species: Bos taurus; experiment: Inhibition of calf thymus DNA topoisomerase 1-mediated relaxation of supercoiled pBR322 plasmid DNA at 50 uM 30 mins by ethidium bromide staining
[1] = Inhibition of M-phase starfish oocytes CDK1/cyclin B using [gamma-33P]ATP after 30 mins; parameters: species or system Marthasterias glacialis; conditions: oocyte
Outline: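 CDK1/cyclin B extracted from oocytes in homogenization buffer, affinity-purified on p9CKShs1-Sepharose and eluted with free p9CKShs1. Activity measured in buffer C with 1 mg/mL histone H1 and 15 μM [γ-33P]ATP, 30 min at 30 °C. Read-out: 33P captured on P81 phosphocellulose by scintillation counting; blank subtracted; activity as % of uninhibited control; DMSO controls.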

HeLa = experiment: Cytotoxicity against human HeLa cells after 72 hrs by colony formation assay; type: functional, cell-based
Outline: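 HeLa cells, 100−150 per well, cultured 72 h at 37 °C under 5% CO2 with varying compound concentrations in MEM with 10% fetal calf serum plus penicillin/streptomycin. Colonies (clusters of ≥40 cells) counted after methylene blue staining. Duplicates, at least four concentrations; IC50 by least-squares fit to logarithm-probit analysis.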

[2] = biological target: Dual specificity tyrosine-phosphorylation-regulated kinase 1A (Homo sapiens, UniProt Q13627); experiment: Inhibition of human recombinant DYRK1A expressed in Escherichia coli using [gamma-33P]ATP after 30 mins
Outline: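 Enzyme (DYRK1A GST fusion purified on glutathione-agarose) assayed like CDK1/cyclin B: buffer C, 1 mg/mL histone H1, 15 μM [γ-33P]ATP, 30 min at 30 °C, P81 filter capture, scintillation counting, % of activity without inhibitor.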

[3] = Cytotoxicity against human SH-SY5Y cells after 72 hrs by MTS assay; type: functional, cell-based
Outline: (§1)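 Neuroblastoma cells grown in DMEM with 2 mM L-glutamine, antibiotics and 10% FCS; viability read by MTS reduction. Triplicate assays, values within 10%. IC50 estimated graphically from dose−response curves of at least six inhibitor concentrations.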

[4] = Inhibition of porcine brain CK1delta/epsilon using CKS peptide and [gamma-33P]ATP as substrate after 30 mins; parameters: species or system Sus scrofa
Outline: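 CK1δ/ε affinity-purified on immobilized axin fragment. Reaction captured on P81 phosphocellulose, washed in 1% phosphoric acid, scintillation counted; blanks subtracted; activity as % of no-inhibitor control, DMSO controls.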

IMR-32 = experiment: Cytotoxicity against human IMR32 cells after 72 hrs by MTS assay; type: functional, cell-based; conditions: IMR-32, 72 h; outline: as §1
[5] = biological target: Glycogen synthase kinase-3 (Sus scrofa, UniProt B2LUN4+I6LNT8); experiment: Inhibition of porcine brain GSK-3alpha/beta using GS-1 peptide and [gamma-33P]ATP as substrate after 30 mins
Outline: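 GSK-3α/β purified on immobilized axin, diluted 1/100 in 1 mg/mL BSA with 10 mM DTT. Substrate GS-1 phosphopeptide (5 μL of 4 μM), buffer A pH 7.5, 15 μM [γ-33P]ATP, 30 min at 30 °C. Radioactivity on P81 paper counted; blank subtracted; results as % of activity without inhibitor.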

| SMILES | inhibition (Bos taurus) | IC50 [1] [nM] | IC50 (HeLa) [nM] | IC50 [2] [nM] | IC50 [3] [nM] | IC50 [4] [nM] | IC50 (IMR-32) [nM] | IC50 [5] [nM] |
| --- | --- | --- | --- | --- | --- | --- | --- | --- |
| COc1cc(-c2c3c4cc(OC)c(O)cc4oc(=O)c3n3ccc4cc(O)c(OC)cc4c23)ccc1O | Active | – | – | – | – | – | – | – |
| CC[C@@]1(O)C(=O)OCc2c1cc1n(c2=O)Cc2cc3ccccc3nc2-1 | Active | – | – | – | – | – | – | – |
| COc1ccc(-c2c3c4cc(OC)c(O)cc4oc(=O)c3n3ccc4cc(O)c(OC)cc4c23)cc1O | Active | 70 | 32 | 35 | 40 | > 10000 | 19 | 5 |
